Measured values from paper PMC8592115 (ACS Medicinal Chemistry Letters, 2021).
“Also recorded” adds a separate entry of the source.

Tests used:
[1] = molecular target: T1, CXCL12 (Homo sapiens, UniProt P48061); test: 2D NMR chemical shift perturbation titration of 15N-CXCL12; type: binding; details: for precipitation/aggregation of CXCL12 on addition of compound: NMR titration samples
[2] = Qualitative solubility of compounds in NMR titration samples; type: physicochemical; details: samples prepared for NMR titration
How it was run: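 Test compound titrated into CXCL12 at increasing concentrations up to 1600 μM, with HSQC spectra recorded at each step. Solubility was scored against a cut-off of ≥1600 μM in these titration samples. Soluble compounds counted as binders if they also shifted at least two of residues I28, V39 and A40 by ≥0.5 ppm.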

[3] = molecular target: T1, CXCL12; test: Calculation of ligand efficiency; details: Table 6; LLE = pKd – cLogP

## O=C(O)CSc1nc(SCC(=O)O)nc(-c2ccoc2)n1 [Compound 13n]
[1]
  precipitation/aggregation of CXCL12 on addition of compound: precipitated the protein from solution; also recorded: caused CXCL12 to precipitate

## O=C(O)CSc1nc(SCC(=O)O)nc(-c2ccc(N3CCOCC3)cc2)n1 [Compound 13i]
[2]
  solubility, qualitative: qualitatively greater solubility

## O=C(O)CSc1nc(SCC(=O)O)nc(-c2ccc(Oc3ccccc3)cc2)n1 [Compound 13m]
[1]
  precipitation/aggregation of CXCL12 on addition of compound: precipitated the protein from solution; also recorded: caused CXCL12 to precipitate

## O=C(O)c1ccc(Nc2nc(Nc3ccc(C(=O)O)cc3)nc(-c3ccccc3)n2)cc1 [Compound 9m]
[1]
  precipitation/aggregation of CXCL12 on addition of compound: caused aggregation and precipitation of the protein

## O=C(O)CSc1nc(SCC(=O)O)nc(Sc2ccccc2)n1 [Compound 24a, 2,2'-((6-(Phenylthio)-1,3,5-triazine-2,4-diyl)bis(sulfanediyl))diacetic acid]
[2]
  solubility, qualitative: not as soluble as some of our other analogues

## O=C(O)CSc1nc(SCC(=O)O)nc(N2CCOCC2)n1 [Compound 24j]
[2]
  solubility, qualitative: notably more soluble than its analogues
[3]
  LLE (lipophilic ligand efficiency): 2.07

## O=C(O)CSc1nc(SCC(=O)O)nc(-c2ccc(-c3ccccc3)cc2)n1 [Compound 13e]
[2]
  solubility, qualitative: insoluble; also recorded: low solubility

## O=C(O)CSc1nc(SCC(=O)O)nc(-c2cnc3ccccc3c2)n1 [Compound 13l]
[1]
  precipitation/aggregation of CXCL12 on addition of compound: precipitated the protein from solution; also recorded: caused CXCL12 to precipitate

## O=C(O)CSc1nc(SCC(=O)O)nc(C2=CCCCC2)n1 [Compound 20, 2,2'-((6-(Cyclohex-1-en-1-yl)-1,3,5-triazine-2,4-diyl)bis(sulfanediyl))diacetic acid]
[1]
  precipitation/aggregation of CXCL12 on addition of compound: caused the protein to precipitate; also recorded: b 20 caused CXCL12 to precipitate

## O=C(O)CSc1nc(SCC(=O)O)nc(C2C3CC4CC(C3)CC2C4)n1 (centres unmarked) [Compound 17, 2,2'-((6-((1r,3r)-Adamantan-2-yl)-1,3,5-triazine-2,4-diyl)bis(sulfanediyl))diacetic acid]
[1]
  Kd: > 1600 µM
